According to publication PMC7984404 (Journal of Clinical Pharmacology, 2020):

Columns and labels:
[1] = cited from earlier work
[2] = tested on: pediatric patients with HAE; assay: Time to onset of symptom relief; assay type: in vivo, human; conditions: for Median time to 50% probability of TOSR: pediatric HAE
Outline: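 Pediatric HAE patients aged 2-17 received single SC 0.4 mg/kg (≤30 mg). The investigator scored symptoms before and after dosing. TOSR was the earliest time with ≥20% improvement in composite score and no component worsening. Model-predicted CTOSR, AUC0-TOSR, AUC0-6 and Cmax were related to TOSR by Kaplan-Meier curves stratified by exposure tertiles, and also by age group and sex.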

Exposure parameters = assay type: in vivo, human; conditions: for AUC0-6, mean (%CV) / AUC0-6, median [range] / Cmax, mean (%CV) / Cmax, median [range]: popPK model-derived
Outline: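 Final popPK model simulated concentration-time profiles from each subject's actual dosing history: single SC doses of 30 or 45 mg in adult HAE patients, and 0.05, 0.2 and 0.4 mg/kg single ascending doses in healthy adults. AUC0-6 came from simulated rich profiles by the trapezoidal rule, alongside Cmax, tmax and distribution and terminal half-lives. Values were summarised descriptively.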

[3] = Population pharmacokinetic; assay type: in vivo, human
Outline: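 Pooled data from healthy adults, adult HAE patients and pediatric HAE patients aged 2-17 (2172 plasma concentrations, LC-MS/MS) were fitted with a two-compartment model. It had first-order absorption, lag time, and allometric weight effects with estimated exponents. Between-subject variability was log-normal, with additive plus proportional residual error. Covariates were weight, age, sex, race and attack within 12 h. CIs came from about 1000 bootstrap replicates, with prediction-corrected VPC.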

[4] = adult patients with HAE, SC 30 mg, n = 4
[5] = adult patients with HAE, SC 45 mg, n = 4
[6] = healthy subjects, SC 0.4 mg/kg, n = 24
[7] = healthy subjects, SC 30 mg, n = 109
[8] = pediatric patients with HAE 2-5 years, SC 0.4 mg/kg, n = 2
[9] = pediatric patients with HAE, SC 0.4 mg/kg (≤30 mg)
[10] = final popPK model, typical value, reference 70 kg
[11] = typical 70-kg adult, final popPK model

For NC(N)=NCCC[C@@H](N)C(=O)N[C@@H](CCCN=C(N)N)C(=O)N1CCC[C@H]1C(=O)N1C[C@H](O)C[C@H]1C(=O)NCC(=O)N[C@@H](Cc1cccs1)C(=O)N[C@@H](CO)C(=O)N1Cc2ccccc2C[C@@H]1C(=O)N1[C@H](C(=O)N[C@@H](CCCN=C(N)N)C(=O)O)C[C@@H]2CCCC[C@@H]21 [icatibant], the “Time to achievement of maximum plasma concentrations” value ([1]; adults, single subcutaneous injection of 30 mg) is listed as at most 1 h, the “Parent drug excreted unchanged in human urine” value ([1]; human) is listed as under 10% and the “Median time to 50% probability of TOSR” value ([2]; first tertile of CTOSR) is listed as 2.00 h. The “Time within which all patients displayed resolution of symptoms” value ([2]; pediatric patients with HAE, single SC 0.4 mg/kg (≤30 mg)) was at most 4 h, the “Median time to 50% probability of TOSR” value ([2]; second tertile of CTOSR) was 1.03 h and the “AUC0-6, mean (%CV)” value (Exposure parameters; [4]) was 2725 (25.3) ng·h/mL. The “AUC0-6, median [range]” value (Exposure parameters; [4]) was 2975 [1734‐3216] ng·h/mL, the “Cmax, mean (%CV)” value (Exposure parameters; [4]) was 1279 (16.7) ng/mL and the “Cmax, median [range]” value (Exposure parameters; [4]) was 1254 [1056‐1551] ng/mL. For the same compound, the “AUC0-6, mean (%CV)” value (Exposure parameters; [5]) was 5473 (18.6) ng·h/mL, the “AUC0-6, median [range]” value (Exposure parameters; [5]) was 5565 [4155‐6608] ng·h/mL and the “Cmax, mean (%CV)” value (Exposure parameters; [5]) was 2136 (16.3) ng/mL. The “Cmax, median [range]” value (Exposure parameters; [5]) was 2222 [1680‐2421] ng/mL, the “AUC0-6, mean (%CV)” value (Exposure parameters; [6]) was 2669 (20.9) ng·h/mL and the “AUC0-6, median [range]” value (Exposure parameters; [6]) was 2704 [1720‐3829] ng·h/mL. The “Cmax, mean (%CV)” value (Exposure parameters; [6]) was 1240 (25.1) ng/mL, the “Cmax, median [range]” value (Exposure parameters; [6]) was 1258 [836‐2120] ng/mL and the “AUC0-6, mean (%CV)” value (Exposure parameters; [7]) was 2038 (23.8) ng·h/mL. For the same compound, the “AUC0-6, median [range]” value (Exposure parameters; [7]) was 1941 [1126‐3311] ng·h/mL, the “Cmax, mean (%CV)” value (Exposure parameters; [7]) was 974 (30.1) ng/mL and the “Cmax, median [range]” value (Exposure parameters; [7]) was 915 [524‐2115] ng/mL. For the same compound, the “AUC0-6, mean (%CV)” value (Exposure parameters; [8]) was 900 (24.6) ng·h/mL, the “AUC0-6, median [range]” value (Exposure parameters; [8]) was 900 [744‐1056] ng·h/mL and the “Cmax, mean (%CV)” value (Exposure parameters; [8]) was 692 (18.1) ng/mL. The “Cmax, median [range]” value (Exposure parameters; [8]) was 692 [604‐780] ng/mL, the “Mean AUC0-6 lower than in adult patients with HAE treated with 30 mg” value (Exposure parameters; [9]) was “about 50%” and the “Mean Cmax lower than in adult patients with HAE treated with 30 mg” value (Exposure parameters; [9]) was about 42%. The “Cl/F lower than in a 70-kg adult” value ([3]; 60-kg adolescent (aged 12-17 years), final popPK model) was 7%, the “Time to complete absorption after dosing” value ([3]; SC dosing, expected from final popPK model) was at most 1 h and the “Absorption half-life t1/2(a)” value ([3]; corresponding to ka = 3.27 h^–1, SC dosing, final popPK model) was about 12.7 min. The “Allometric exponent of weight (weight/70) on Vc/F” value ([3]; final popPK model) was 0.671, the “Allometric exponent of weight (weight/70) on Vp/F” value ([3]; final popPK model) was 0.671 and the “Multiplicative factor on Vc/F if female” value ([3]; final popPK model) was 0.855. For the same compound, the “Multiplicative factor on Vc/F if nonwhite” value ([3]; final popPK model) was 1.11, the “Typical Cl/F lower in females than in males” value ([3]; final popPK model) was “about 12%” and the “Typical Cl/F lower in pediatric patients who experienced an acute attack” value ([3]; final popPK model) was 9%. The “Typical Vc/F higher in nonwhite than in white subjects” value ([3]; final popPK model) was 11%, the “ka (absorption rate constant)” value ([3]; final popPK model, SC dosing, n = 172 (adults and pediatric HAE), typical value) was 3.27 h^–1 and the “tlag (lag time)” value ([3]; final popPK model, SC dosing, n = 172, typical value) was 0.0426 h. The “Vc/F (apparent central volume of distribution)” value ([3]; final popPK model, SC dosing, n = 172, typical value, reference 70 kg) was 20.4 L, the “Cl/F (apparent total clearance)” value ([3]; final popPK model, SC dosing, n = 172, typical value, reference 70 kg, age 25) was 15.4 L/h and the “Clp/F (apparent intercompartmental clearance)” value [3, 10] was 0.398 L/h. For the same compound, the “Vp/F (apparent peripheral volume of distribution)” value [3, 10] was 1.75 L, the “Clearance slower relative to a subject aged 25 years” value ([3]; subject aged 45 years, age effect of final popPK model) was 20% and the “Cl/F lower than in a 70-kg adult” value ([3]; typical 40-kg child (aged 2-11 years), final popPK model) was 25%. The “Distribution half-life t1/2(α)” value [3, 11] was 53.4 min and the “Terminal elimination half-life t1/2(β)” value [3, 11] was 192 min.
